This is an account of results in PMC6818095 (Journal of medicinal chemistry, 2014).

Series [1] deals with T1, σ2 receptor (Rattus norvegicus, UniProt Q5U3Y7).
T1 sequence (Q5U3Y7 1-176): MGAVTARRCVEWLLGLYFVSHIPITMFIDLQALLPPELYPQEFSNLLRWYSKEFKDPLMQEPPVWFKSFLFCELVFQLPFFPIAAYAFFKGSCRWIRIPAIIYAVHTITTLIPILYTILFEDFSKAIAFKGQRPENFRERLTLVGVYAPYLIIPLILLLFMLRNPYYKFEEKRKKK
It is filed as binding. The conditions noted are these: for increase of selectivity for σ2 compared to 26 / increase of σ2 binding affinity compared to 26: relative to nonsubstituted 1H-[1,2,3]triazole carboxamide analogue 26; for lower binding affinity for σ2 receptor than corresponding methoxy-substituted congeners: 39e and 39f versus 39b and 39c.

Series [2] relates to EMT-6 murine breast cancer cells. Briefly: functional assay: cell viability. It counts as cell-based. The conditions noted are these: for cytotoxicity (in words): EMT-6 cells, cell viability assay. In a few lines: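 EMT-6 murine breast cancer cells grown in DMEM with 10% FBS and penicillin/streptomycin at 37 °C, 5% CO2; seeded 5 × 10^3 cells/well 24 h before dosing. Test compound in DMSO serially diluted in medium (final DMSO ≤1.0%), 24 or 48 h exposure. MTS reagent 1–2 h at 37 °C, A490. Viability relative to untreated cells; EC50 from dose–response curves; triplicate, mean ± SEM of three experiments.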

Each structure is given as a SMILES string.

`COc1cc2c(cc1OC)CN(CCCCNC(=O)c1cn(-c3ccccc3OC)nn1)CC2` [24d, N-(4-(6,7-Dimethoxy-3,4-dihydro-1H-isoquinolin-2-yl)butyl)-1-(2-methoxyphenyl)-1H-1,2,3-triazole-4-carboxamide]: in series [1], the “increase of selectivity for σ2 compared to 26” value (“increase of selectivity for σ2” for short) came out at 817 fold and the “increase of σ2 binding affinity compared to 26” value (“increase of σ2 binding affinity” for short) is 682 fold.

As for `COc1cccc(-n2cc(C(=O)NCCCCN3CCc4cc(OC)c(OC)cc4C3)nn2)c1` [24e, N-(4-(6,7-Dimethoxy-3,4-dihydro-1H-isoquinolin-2-yl)butyl)-1-(3-methoxyphenyl)-1H-1,2,3-triazole-4-carboxamide], in series [1], the “increase of selectivity for σ2” value is given as 629 fold and the “increase of σ2 binding affinity” value is 341 fold.

Regarding `COc1ccc(-n2cc(C(=O)NCCCCN3CCc4cc(OC)c(OC)cc4C3)nn2)cc1` [24f, N-(4-(6,7-Dimethoxy-3,4-dihydro-1H-isoquinolin-2-yl)butyl)-1-(4-methoxyphenyl)-1H-1,2,3-triazole-4-carboxamide], the “increase of σ2 binding affinity” value in series [1] was 186 fold. Besides, in series [2], the “cytotoxicity (in words)” value is reported as “did not induce cytotoxicity”. Further, in series [2] (based on cytotoxicity in EMT-6 cells relative to siramesine), the “agonist/antagonist classification at the σ2 receptor” value is “antagonist”.

As for `COc1ccccc1Cn1cc(C(=O)NCCCCN2CCc3cc(OC)c(OC)cc3C2)nn1` [39a, N-(4-(6,7-Dimethoxy-3,4-dihydro-1H-isoquinolin-2-yl)butyl)-1-(2-methoxybenzyl)-1H-1,2,3-triazole-4-carboxamide], in series [1], the “increase of selectivity for σ2” value is on record as 198 fold and the “increase of σ2 binding affinity” value is 105 fold.

`COc1cccc(Cn2cc(C(=O)NCCCCN3CCc4cc(OC)c(OC)cc4C3)nn2)c1` [39b, N-(4-(6,7-Dimethoxy-3,4-dihydro-1H-isoquinolin-2-yl)butyl)-1-(3-methoxybenzyl)-1H-1,2,3-triazole-4-carboxamide]: in series [1], the “increase of selectivity for σ2” value was 110 fold and the “increase of σ2 binding affinity” value came out at 96 fold.

Consider `COc1ccc(Cn2cc(C(=O)NCCCCN3CCc4cc(OC)c(OC)cc4C3)nn2)cc1` [39c, N-(4-(6,7-Dimethoxy-3,4-dihydro-1H-isoquinolin-2-yl)butyl)-1-(4-methoxybenzyl)-1H-1,2,3-triazole-4-carboxamide], for which, in series [1], the “increase of selectivity for σ2” value was 63 fold and the “increase of σ2 binding affinity” value is 205 fold.

`COc1cc2c(cc1OC)CN(CCCCNC(=O)c1cn(Cc3ccccc3)nn1)CC2` [39d, 1-Benzyl-N-(4-(6,7-dimethoxy-3,4-dihydro-1H-isoquinolin-2-yl)-butyl)-1H-1,2,3-triazole-4-carboxamide]: in series [1], the “increase of selectivity for σ2” value worked out at 34 fold and the “increase of σ2 binding affinity” value is recorded as 82 fold.

Take `COc1cc2c(cc1OC)CN(CCCCNC(=O)c1cn(Cc3cccc(O)c3)nn1)CC2` [39e, N-(4-(6,7-Dimethoxy-3,4-dihydro-1H-isoquinolin-2-yl)butyl)-1-(3-hydroxybenzyl)-1H-1,2,3-triazole-4-carboxamide]: the “lower binding affinity for σ2 receptor than corresponding methoxy-substituted congeners” value in series [1] is 2 fold.

In the case of `COc1cc2c(cc1OC)CN(CCCCNC(=O)c1cn(Cc3ccc(O)cc3)nn1)CC2` [39f, N-(4-(6,7-Dimethoxy-3,4-dihydro-1H-isoquinolin-2-yl)butyl)-1-(4-hydroxybenzyl)-1H-1,2,3-triazole-4-carboxamide], the “lower binding affinity for σ2 receptor than corresponding methoxy-substituted congeners” value in series [1] stood at 2 fold.

With `COc1cccc(Cn2cc(C(=O)NCCN3CCc4cc(OC)c(OC)cc4C3)nn2)c1` [40e, N-(2-(6,7-Dimethoxy-3,4-dihydro-1H-isoquinolin-2-yl)ethyl)-1-(3-methoxybenthyl)-1H-1,2,3-triazole-4-carboxamide], in series [1] (2-carbon spacer 40a–40f versus 24d–24f and 39a–39c), the “σ2 binding affinity lower than the 4-carbon spacer congeners” value turned out to be 20 fold.

As to `COc1cc2c(cc1OC)CN(CCCCNC(=O)c1cc(-n3cc(CN(C)C)nn3)ccc1OCCF)CC2` [compound 65, N-(4-(6,7-Dimethoxy-3,4-dihydroisoquinolin-2(1H)-yl)butyl)-5-(4-((dimethylamino)methyl)-1H-1,2,3-triazol-1-yl)-2-(2-fluoroethoxy)benzamide], the “σ2 binding affinity lower than lead compound 8” value in series [1] (65 versus lead compound 8) is 14 fold. Besides, the “σ2 binding affinity lower than lead compound 9” value in series [1] (65 versus lead compound 9) turned out to be 89 fold.

For the compound `Fc1ccc(-n2cc(CCCCN3CCC4(CC3)OCc3ccccc34)c3ccccc32)cc1` [siramesine, reference compound], in series [2], the “cytotoxicity (in words)” value was “potent cytotoxicity”.
